Results as given in ChEMBL document CHEMBL3734694, “Design, synthesis, and anticancer evaluation of long-chain alkoxylated mono-carbonyl analogues of curcumin” (Eur J Med Chem, 2015).

Legend:
[1] = system: CT26; test: Cytotoxicity against mouse CT26 cells assessed as inhibition of cell proliferation incubated for 72 hrs by MTS assay; type: functional, cell-based; settings: CT26, 72 h
Method in brief: (§1)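 Cells in RPMI-1640 with 10% heat-inactivated FBS at 37°C, 5% CO2. Seeded at 4000 cells/well in triplicate and attached overnight. Exposed to various concentrations for 72 h. MTS added for a further 4 h; absorbance at 490 nm. IC50 = concentration for 50% growth inhibition, as mean ± SEM of three independent tests.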

[2] = Cytotoxicity against human MGC803 cells assessed as inhibition of cell proliferation at 10 uM incubated for 72 hrs by MTS assay; type: functional; settings: MGC-803, 72 h
Method in brief: (§2)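 Single-concentration MTS screen at 10 μM. Cells in RPMI-1640 with 10% FBS, seeded at 4000 cells/well in triplicate, attached overnight, then exposed for 72 h at 37°C, 5% CO2. MTS for 4 h; absorbance 490 nm. Reported as % inhibition.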

[3] = Cytotoxicity against human GES-1 cells assessed as inhibition of cell proliferation incubated for 72 hrs by MTS assay; type: functional, cell-based; settings: GES1, 72 h; method in brief: as §1
[4] = Cytotoxicity against human SGC7901 cells assessed as inhibition of cell proliferation at 10 uM incubated for 72 hrs by MTS assay; type: functional; settings: SGC-7901, 72 h; method in brief: as §2
[5] = Cytotoxicity against human SW620 cells assessed as inhibition of cell proliferation at 10 uM incubated for 72 hrs by MTS assay; type: functional; settings: SW-620, 72 h; method in brief: as §2
[6] = Cytotoxicity against human SGC7901 cells assessed as inhibition of cell proliferation incubated for 72 hrs by MTS assay; type: functional, cell-based; settings: SGC-7901, 72 h; method in brief: as §1
[7] = Cytotoxicity against human MGC803 cells assessed as inhibition of cell proliferation incubated for 72 hrs by MTS assay; type: functional, cell-based; settings: MGC-803, 72 h; method in brief: as §1
[8] = Cytotoxicity against human SW620 cells assessed as inhibition of cell proliferation incubated for 72 hrs by MTS assay; type: functional, cell-based; settings: SW-620, 72 h; method in brief: as §1
[9] = system: CT26; test: Cytotoxicity against mouse CT26 cells at 10 uM assessed as inhibition of cell proliferation incubated for 72 hrs by MTS assay; type: functional; settings: CT26, 72 h; method in brief: as §2

COc1cc(/C=C2\CCC/C(=C\c3ccc(OCCBr)c(OC)c3)C2=O)ccc1OCCBr gave an IC50 [1] of 9.85 µM, an inhibition at 10 µM [2] of 58.4% and an IC50 [3] of 3.56 µM. For the same molecule, the inhibition at 10 µM [4] was 69.2%, the inhibition at 10 µM [5] was 66.3% and the IC50 [6] was 6.26 µM. It also gave an IC50 [7] of 7.72 µM, an IC50 [8] of 6.26 µM and an inhibition at 10 µM [9] of 77.3%.

With COc1cc(/C=C2\CCC/C(=C\c3ccc(OCCCN4CCN(C)CC4)c(OC)c3)C2=O)ccc1OCCCBr the inhibition at 10 µM [2] was -7.15%, the inhibition at 10 µM [4] was 15.7% and the inhibition at 10 µM [5] was 48.1%. For the same molecule, the inhibition at 10 µM [9] was 37.3%.

With COc1cc(/C=C/C(=O)CC(=O)/C=C/c2ccc(O)c(OC)c2)ccc1O [CURCUMIN] the IC50 [1] was 7.7 µM, the IC50 [3] was 27.9 µM and the IC50 [6] was 24.4 µM. For the same molecule, the IC50 [7] was 31.4 µM and the IC50 [8] was 12.5 µM.

Work on O=C1/C(=C/c2ccc(OCCBr)cc2)CC/C1=C\c1ccc(OCCBr)cc1 yielded an inhibition at 10 µM [2] of 52%, an inhibition at 10 µM [4] of 76% and an inhibition at 10 µM [5] of 78.5%. It also gave an inhibition at 10 µM [9] of 88.1%.

Molecule COc1cc(/C=C2\CCC/C(=C\c3ccc(OCCCN4CCOCC4)c(OC)c3)C2=O)ccc1OCCCBr has an IC50 [1] of 10.5 µM, an inhibition at 10 µM [2] of 51.2% and an IC50 [3] of 10 µM. It also gave an inhibition at 10 µM [4] of 61.9%, an inhibition at 10 µM [5] of 72.7% and an IC50 [6] of 11 µM. For the same molecule, the IC50 [7] was 10.2 µM, the IC50 [8] was 5.64 µM and the inhibition at 10 µM [9] was 65.2%.

With COc1ccc(/C=C2\CCC/C(=C\c3ccc(OCCCN4CCOCC4)c(OC)c3)C2=O)cc1OC the IC50 [1] was 2.99 µM, the inhibition at 10 µM [2] was 89.8% and the IC50 [3] was 8.17 µM. The inhibition at 10 µM [4] was 86.4%, the inhibition at 10 µM [5] was 83.6% and the IC50 [6] was 2.87 µM. The IC50 [7] was 8.61 µM, the IC50 [8] was 3.81 µM and the inhibition at 10 µM [9] was 86.5%.

COc1cc(/C=C/C(=O)/C=C/c2ccccc2Cl)ccc1OCCCN1CCOCC1 showed an inhibition at 10 µM [2] of 38.5%, an inhibition at 10 µM [4] of 75.3% and an inhibition at 10 µM [5] of 81.6%. The inhibition at 10 µM [9] was 87.2%.

COc1cc(/C=C2\CCC/C(=C\c3ccc(OCCCN4CCCCC4)c(OC)c3)C2=O)ccc1OCCCN1CCCCC1 gave an IC50 [1] of 2.42 µM, an inhibition at 10 µM [2] of 76.9% and an IC50 [3] of 6.35 µM. The inhibition at 10 µM [4] was 82.8%, the inhibition at 10 µM [5] was 86.9% and the IC50 [6] was 2.32 µM. The IC50 [7] was 2.92 µM, the IC50 [8] was 2.49 µM and the inhibition at 10 µM [9] was 93.2%.

In the case of COc1cc(/C=C2\CC/C(=C\c3ccccc3C(F)(F)F)C2=O)ccc1OCCCN1CCOCC1, the inhibition at 10 µM [2] is reported as 4.98%, the inhibition at 10 µM [4] is reported as 29.7% and the inhibition at 10 µM [5] is reported as 34.9%. The inhibition at 10 µM [9] was 4.71%.

For COc1cc(/C=C2\CCC/C(=C\c3cccc(OC)c3OC)C2=O)ccc1OCCCN1CCOCC1, the inhibition at 10 µM [2] was -9.26%, the inhibition at 10 µM [4] was -6.53% and the inhibition at 10 µM [5] was 22.5%. For the same molecule, the inhibition at 10 µM [9] was 57.2%.

COc1ccc(/C=C/C(=O)/C=C/c2ccc(OCCCN3CCOCC3)c(OC)c2)cc1OC gave an IC50 [1] of 3.13 µM, an inhibition at 10 µM [2] of 53.8% and an IC50 [3] of 7.81 µM. For the same molecule, the inhibition at 10 µM [4] was 66.1%, the inhibition at 10 µM [5] was 84.8% and the IC50 [6] was 5.99 µM. The IC50 [7] was 7.14 µM, the IC50 [8] was 2.8 µM and the inhibition at 10 µM [9] was 79.7%.

COc1cc(/C=C/C(=O)/C=C/c2ccccc2C(F)(F)F)ccc1OCCCN1CCOCC1 showed an inhibition at 10 µM [2] of -2.85%, an inhibition at 10 µM [4] of 3.22% and an inhibition at 10 µM [5] of -3.21%. For the same molecule, the inhibition at 10 µM [9] was -24%.

In the case of COc1cc(/C=C2\CC/C(=C\c3ccc(OCCCn4ccnc4)c(OC)c3)C2=O)ccc1OCCCBr, the inhibition at 10 µM [2] is reported as 7.1%, the inhibition at 10 µM [4] is reported as 14% and the inhibition at 10 µM [5] is reported as 65.7%. For the same molecule, the inhibition at 10 µM [9] was 87.1%.

COc1cc(/C=C2\CC/C(=C\c3ccc(OCCCN4CCOCC4)c(OC)c3)C2=O)ccc1OCCCN1CCOCC1 gave an IC50 [1] of 0.39 µM, an inhibition at 10 µM [2] of 83.9% and an IC50 [3] greater than 30 µM. The inhibition at 10 µM [4] was 86.1%, the inhibition at 10 µM [5] was 86% and the IC50 [6] was 1 µM. The IC50 [7] was 2.28 µM, the IC50 [8] was 1.49 µM and the inhibition at 10 µM [9] was 92.5%.

In the case of COc1cc(/C=C2\CCC/C(=C\c3ccc(OCCCN4CCOCC4)c(OC)c3)C2=O)ccc1OCCCN1CCOCC1, the IC50 [1] is reported as 2.69 µM, the inhibition at 10 µM [2] is reported as 78.1% and the IC50 [3] is reported as 3.02 µM. The inhibition at 10 µM [4] was 81.8%, the inhibition at 10 µM [5] was 85.7% and the IC50 [6] was 4.96 µM. For the same molecule, the IC50 [7] was 2.06 µM, the IC50 [8] was 1.98 µM and the inhibition at 10 µM [9] was 93.3%.

With COc1cc(/C=C/C(=O)/C=C/c2ccc(OCCCN3CCOCC3)c(OC)c2)ccc1OCCCN1CCOCC1 the inhibition at 10 µM [2] was 44.5%, the inhibition at 10 µM [4] was 67.5% and the inhibition at 10 µM [5] was 84%. The inhibition at 10 µM [9] was 89.7%.

Molecule COc1ccccc1/C=C1\CCC/C(=C\c2ccc(OCCCN3CCOCC3)c(OC)c2)C1=O has an inhibition at 10 µM [2] of 2.3%, an inhibition at 10 µM [4] of -0.33% and an inhibition at 10 µM [5] of 22.9%. The inhibition at 10 µM [9] was 31.6%.
